Laboratory results reported in publication PMC3658176 (Cancer cell, 2013).
Where no end group is shown, it is not given here.

Tests used:
[1] = target: T1, H2-K^b (Mus musculus, UniProt P01901); test: Cell-free competition MHC peptide binding assay, purified H2-K^b
T1 sequence (P01901 22-369): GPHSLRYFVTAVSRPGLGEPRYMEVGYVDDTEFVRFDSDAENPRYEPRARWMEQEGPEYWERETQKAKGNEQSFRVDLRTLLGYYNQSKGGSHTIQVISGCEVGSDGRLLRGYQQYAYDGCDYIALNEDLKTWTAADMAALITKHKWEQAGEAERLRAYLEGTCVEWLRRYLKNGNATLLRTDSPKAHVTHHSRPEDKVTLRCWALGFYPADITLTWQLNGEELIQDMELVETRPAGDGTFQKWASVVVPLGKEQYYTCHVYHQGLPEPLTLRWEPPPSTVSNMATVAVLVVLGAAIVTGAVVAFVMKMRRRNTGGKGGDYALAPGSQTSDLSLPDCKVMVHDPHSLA
T1 sequence (P01887 21-119 partner): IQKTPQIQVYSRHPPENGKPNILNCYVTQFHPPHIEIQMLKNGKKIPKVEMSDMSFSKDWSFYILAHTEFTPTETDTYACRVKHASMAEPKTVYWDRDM

[2] = target: T2, H2-D^b (Mus musculus, UniProt P01899); test: Cell-free competition MHC peptide binding assay, purified H2-D^b
T2 sequence (P01899 25-362): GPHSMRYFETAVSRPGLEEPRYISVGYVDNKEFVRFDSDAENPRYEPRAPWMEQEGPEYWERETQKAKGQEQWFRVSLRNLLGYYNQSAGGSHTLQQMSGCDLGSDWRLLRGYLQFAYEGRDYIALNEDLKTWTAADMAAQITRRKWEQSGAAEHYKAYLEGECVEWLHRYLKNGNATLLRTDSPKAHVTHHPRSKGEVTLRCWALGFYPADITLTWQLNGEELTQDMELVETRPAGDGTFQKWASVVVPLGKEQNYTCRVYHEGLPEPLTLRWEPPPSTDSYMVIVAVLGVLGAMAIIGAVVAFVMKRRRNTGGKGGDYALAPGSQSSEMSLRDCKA
T2 sequence (P01887 21-119 partner): T1 sequence (P01887 21-119 partner)

[3] = target: HLA-A*0201 (Homo sapiens, UniProt P04439, D140Y/D185E/D98H/E176V/E277Q/G131W/G231S/I119V/I121R/I166T/I218V/L300P/L318F/N151K/N90K/P208A/P217A/Q86G/Q94H/R138H/R169H/T345S); test: Cell-free competition MHC peptide binding assay, purified HLA-A*0201
In short: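 Purified MHC class I molecule incubated with a labelled probe peptide and graded concentrations of unlabelled test peptide. IC50 taken as the inhibitor peptide concentration that displaces half of the probe. Labelled probe concentration was below MHC concentration. Under these conditions, and where IC50 ≥ MHC concentration, IC50 approximates KD.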

Compound | IC50 [1] | IC50 [2] | other results
CC[C@H](C)[C@H](NC(=O)[C@@H](NC(=O)[C@@H](N)CO)[C@@H](C)CC)C(=O)N[C@@H](CC(N)=O)C(=O)N[C@@H](Cc1ccccc1)C(=O)N[C@@H](CCC(=O)O)C(=O)N[C@@H](CCCCN)C(=O)N[C@@H](CC(C)C)C(=O)O [OVA257–264] | 0.9 nM |  | 
EGPRNQDWL [EGP] |  | 454 nM | 
EGSRNQDWL [mgp100_25–33] |  | 23000 nM | 
FMDGTMSQV [Tyr369–377] |  |  | IC50 [3]: 4.2 nM
KVPRNQDWL [hgp100_25–33] |  | 186 nM | 
SIYRYYGL [SIY] | 1.1 nM |  | 
